Screens: PubChem BioAssay, several laboratories
This is a sample that favours compounds with a hit; in the whole collection about 1.1% have one here.
procasp7 counter: counter-screen for procaspase-3 activators: activators of human procaspase-7; P55210; recombinant procaspase-7, Ac-DEVD-pNA absorbance 405 nm; D23A/D198A/D206A triple mutant, cannot self-cleave; scale: DMSO 0, 5 µM enzyme 100; activation, % at 8.5 µM; 330,000 tested, 0.093% active; AID 463210;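 active = percent activation above the screen-wide mean plus 3 SD, cut at about 25% in these data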
Target sequence (P55210 whole entry D23A/D198A/D206A): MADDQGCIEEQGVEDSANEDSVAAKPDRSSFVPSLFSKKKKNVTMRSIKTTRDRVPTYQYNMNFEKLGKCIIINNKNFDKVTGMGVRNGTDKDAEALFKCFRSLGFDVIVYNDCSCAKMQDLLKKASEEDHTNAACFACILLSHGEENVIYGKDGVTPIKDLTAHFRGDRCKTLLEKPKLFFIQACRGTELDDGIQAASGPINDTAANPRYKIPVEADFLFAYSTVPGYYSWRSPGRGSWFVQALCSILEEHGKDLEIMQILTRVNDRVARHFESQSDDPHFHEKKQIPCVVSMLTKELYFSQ
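System: Procaspase-7 triple mutant (PC-7 D3A); measure: % activation from two-timepoint absorbance difference, scaled to controls; times: 1 h compound preincubation, 2 h substrate cleavage, 25 °C; also added: Ac-DEVD-pNA substrate, 400 µM as added; measured by: Epi-absorbance of released pNA at 405 nm, two timepoints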
CaV13 FRET inh: Primary screen for inhibitors of IQ motif and Ca2+-dependent inactivation inhibitor domain binding in CACNA1D, Förster resonance energy transfer in living cells, …. inhibition, % at 12.3 µM. HEK cells, CFP/YFP FRET ICDI-IQ, plate reader, 10 min; percent FRET-ratio fall versus neutral wells. 340,000 tested, 0.098% active;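 active = mean replicate inhibition of at least 30% and at least 1% of replicates passing that level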;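 note: 0% = median of the neutral control wells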
T cell modulator: modulates CD8 T cell binding to vesicles | 2C CD8+ T cell-vesicle binding, flow cytometry; active compounds read low | 330,000 tested, 0.068% active | response (vesicle binding), % at 7 µM;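 active = response, share of CD8 T cells binding vesicles, and their 90th percentile fluorescence all below set limits, cut at about 80% in these data, passing the limit was not always enough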;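 note: values below 100% mean blocked vesicle binding to the CD8+ T cells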
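Incubation: binding step 1.5 h, 37 °C, antibody labelling 20 min, ice; system: murine 2C transgenic CD8+ T lymphocytes; technique: cytometric PE anti-B7-1 and Alexa647 anti-CD8 signals after 1% paraformaldehyde fixation; also added: QL9-charged Drosophila Ld/ICAM-1/B7-1 vesicles; control set: naked versus QL9-loaded vesicles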
procasp3 activ: procaspase-3 (human) activation; recombinant procaspase-3 D3A, Ac-DEVD-pNA absorbance 405 nm; AID 463141; 330,000 tested, 0.11% active; activation, % at 8.5 µM;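 active = activation above the mean of all tested compounds plus 3 SD, cut at about 21% in these data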;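 note: 0% = DMSO alone and 100% = DMSO wells spiked with extra 5 µM PC-3 D3A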
Target sequence (P42574 whole entry D9A/D28A/D175A): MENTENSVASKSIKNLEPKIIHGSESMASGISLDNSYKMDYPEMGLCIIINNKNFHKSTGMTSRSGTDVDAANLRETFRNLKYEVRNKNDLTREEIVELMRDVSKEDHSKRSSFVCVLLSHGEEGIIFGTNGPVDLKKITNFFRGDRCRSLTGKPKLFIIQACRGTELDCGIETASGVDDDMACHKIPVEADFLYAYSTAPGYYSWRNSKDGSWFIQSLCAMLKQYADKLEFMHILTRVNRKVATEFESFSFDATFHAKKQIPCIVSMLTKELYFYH
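Assay system – Procaspase-3 D3A mutant, all three cleavage aspartates alanine · Controls – DMSO-only low control, 5 µM PC-3 D3A high control · Schedule – 1 h compound preincubation, 2 h substrate hydrolysis at 25 °C · Signal – 405 nm absorbance of p-nitroaniline, reads at 0 and 120 min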
GRK2 aptamer HTS: blocks RNA aptamer binding to human GRK2 | P25098 | bead flow cytometry, FAM-aptamer displacement from GRK2 | inhibition of aptamer binding, % at 10 µM | 330,000 tested, 0.59% active;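 active = inhibition of aptamer binding above 40%, roughly 3 SD of noise, on plates passing a quality check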;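 note: median bead fluorescence of bound FAM aptamer so fluorescent compounds give negative values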
aDG glyco act: alpha-DG glycosylation activation. Pro5-aDG cells, alpha-DG glycosylation AlphaScreen (IIH6); 0% Pro5, 100% B10-LARGE cell signal. activation, % at 10 µM. 360,000 tested, 0.22% active;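 active = activation of at least 8% versus controls, or a plate z-score of at least 8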;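 note: Pro5 are CHO cells carrying HIG-tagged alpha-DG that lacks glycosylation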
GRK2 CP1: human GRK2 inhibition confirmation, cherry pick 1; 2,000 tested, 4% active; shares compounds with GRK2 aptamer HTS; bead-bound GRK2, FAM-aptamer displacement, flow cytometry; aptamer displacement, % at 10 µM;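 active = aptamer displacement above 40%, near three times the noise of non-fluorescent compounds, on plates passing quality checks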;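 note: negative values mostly reflect intrinsic compound fluorescence rather than true enhancement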
Aptamer quench: quenches fluorescent RNA aptamer, GRK2 hit artifact. shares compounds with GRK2 aptamer HTS. Fluorescent RNA aptamer beads, quenching, flow cytometry; active compounds read high. fluorescence change (kMESF span), kMESF (concentration not given with the values). 110 tested, under 10 active. AID 504521;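 active = compounds whose bead fluorescence drops by more than 37 kMESF across the dose range, marking them as dye quenchers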
Aptamer quench SP: quenches fluorescent RNA aptamer, GRK2 hit artifact; Carboxyfluorescein RNA aptamer on beads, flow cytometry quenching; active compounds read low; 2,000 tested, under 10 active; fluorescence response (% of DMSO), % at 10 µM; AID 504580; shares compounds with GRK2 aptamer HTS;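 active = compounds that quench the bead-bound fluorescent RNA probe, cutting fluorescence to under half of the solvent control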;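 note: counterscreen run without GRK2 so only probe quenching by compound is measured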
GRK2 CP2: confirmation of human GRK2 inhibitors binding RNA aptamer site. bead-bound GRK2, FAM-aptamer displacement, flow cytometry. shares compounds with GRK2 aptamer HTS. inhibition of aptamer binding, % at 10 µM. 360 tested, under 10 active;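 active = inhibition of aptamer binding above 40%, about triple the noise seen with nonglowing compounds, on plates passing quality control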;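 note: negative values mostly come from compounds that fluoresce themselves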
FAM quench CP2: quenches fluorescent RNA aptamer, GRK2 hit artifact | 360 tested, under 10 active | shares compounds with GRK2 aptamer HTS | carboxyfluorescein RNA aptamer beads, flow cytometry quenching; active compounds read low | AID 588494 | fluorescence response vs DMSO, % at 10 µM;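 active = response vs DMSO under 50%, meaning signal dropped by over half, treated as fluorescence quencher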;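 note: labelled aptamer on streptavidin beads without GRK2 as a quench counter-screen; 100% = bead fluorescence of DMSO wells and lower means quenching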
Active calls of the source: *; i = inactive; x = not tested or not shown.

SMILES | procasp7 counter | CaV13 FRET inh | T cell modulator | procasp3 activ | GRK2 aptamer HTS | aDG glyco act | GRK2 CP1 | Aptamer quench SP | others
C[C@@H]1CN([C@H](C)CO)C(=O)c2cccc(NS(=O)(=O)c3ccccc3)c2O[C@H]1CN(C)C | 7 | -4 | 181 | 0 | 2 | 0 | x | x
C[C@@H]1NC(=O)OC1c1ccco1 (stereo partly drawn) | 6 | 2 | 357 | 0 | 76* | 0 | 5 | 99
Cc1cc(N2CCN(C(=O)OC(C)(C)C)C[C@H]2C)ccc1Br | x | -12 | x | x | x | x | x | x
CN(Cc1ccccc1)C(=O)c1cccc(NC(=O)c2ccco2)c1 | 10 | 0 | 552 | 3 | 4 | 0 | 1 | 104
CN(c1cccc(NC(=O)c2ccc(Cl)c(S(=O)(=O)Nc3ccccc3)c2)c1)S(C)(=O)=O | 13 | -10 | 165 | -1 | 3 | 0 | x | x
O=C(O)c1cccc([N+](=O)[O-])c1C(=O)Nc1ccc2ccccc2c1 | -10 | -2 | 705 | -13 | 1 | 0 | x | x
O=C(NCc1ccccc1Cl)c1cccc(NC2=NC3CS(=O)(=O)CC3S2)c1 (stereo not drawn) | 12 | -5 | 458 | -3 | 2 | 0 | -2 | 97
CCCc1cc(=O)[nH]c(SCC(=O)Nc2c(C)n(C)n(-c3ccccc3)c2=O)n1 | -4 | -6 | 333 | -5 | 2 | 0 | x | x
Cn1c(C(=O)N[C@@H](C(=O)O)c2ccccc2)cc2cc(F)ccc21 | 1 | -3 | 189 | -3 | 64* | 0 | 2 | 99
O=C(C[C@@H]1C[C@@H]2c3cc(NC(=O)c4ccc5c(c4)OCO5)ccc3O[C@@H]2[C@@H](CO)O1)NCc1cccnc1 | x | -6 | x | x | x | x | x | x
COc1ccc(C=CC(=O)c2ccc(OC)c(OC)c2)cc1O | x | -7 | x | x | x | 0 | x | x
CCC(CC)C(=O)Nc1ccc(C(=O)c2ccccc2)cc1 | 1 | -7 | 235 | 4 | 61* | 0 | x | x | GRK2 CP2=3;FAM quench CP2=101
NC(C(=O)O)C(c1ccccc1)C(F)F (stereo not drawn) | -5 | x | 261 | 2 | 2 | x | x | x
CC(C)C(=O)c1c(C(C)C)nn2ccccc12 | 6 | -5 | 914 | 1 | 0 | 0 | 1 | 99
Cc1oc2c(c(C)cc3oc(=O)c(CC(=O)NCCCN4CCCC4=O)c(C)c32)c1C | -7 | x | 240 | 1 | 6 | 0 | 0 | 94
Cc1c(NC(=O)OC(C)C)sc(=S)n1C | 1 | -11 | 134 | 4 | 34 | 0 | 0 | 117
C=C(C)C(=O)Nc1cccc(C2=NOC3(C2)C[C@@H](C(N)=O)N(C(=O)c2cc([N+](=O)[O-])cc([N+](=O)[O-])c2)C3)c1 (stereo partly drawn) | 0 | -5 | 202 | 6 | 79* | 0 | 57* | 97 | Aptamer quench=8.5
Cc1ccc(C2=NN(C(=O)CCC(=O)O)C(c3cn(-c4ccccc4)nc3-c3ccc(C)cc3)C2)cc1 (stereo not drawn) | 3 | -7 | 212 | 10 | 7 | -1 | 0 | 103
O=C(NCc1ccc2c(c1)OCO2)C1CCCN1S(=O)(=O)c1ccc(Cl)cc1 (stereo not drawn) | 4 | -3 | i | 7 | 0 | 0 | x | x
Cc1cccc(-n2c(CNC(=O)Cc3ccccc3)n[nH]c2=S)c1 | -7 | -5 | 309 | -2 | 3 | 0 | x | x
Cc1oc(-c2ccccc2Cl)nc1CSCC(=O)NC1CCCC1 | 0 | -5 | 274 | 10 | 30 | 0 | 0 | 99
CCC(C(=O)NC1CCCC1)n1c(C2CCCC2)nc2ccccc21 (stereo not drawn) | x | -20 | x | x | x | 0 | x | x
CN1CCN(C(=S)SCC(=O)Nc2nc(-c3ccccc3)c(-c3ccccc3)o2)CC1 | 0 | -4 | 310 | -5 | 100* | 0 | x | x | GRK2 CP2=-4;FAM quench CP2=98
Cc1cc(NC(=O)CSc2nc3c(c(-c4cccnc4)c2C#N)CCC3)no1 | 11 | x | 260 | 9 | 77* | 0 | 1 | 90
CN1OC[C@@H]2CN(C(=O)c3ccc(C#N)cc3)[C@H](c3cccc(Br)c3)C[C@@H]21 | x | -4 | x | x | x | x | x | x
SMILES | procasp7 counter | CaV13 FRET inh | T cell modulator | procasp3 activ | GRK2 aptamer HTS | aDG glyco act | GRK2 CP1 | Aptamer quench SP | others
COc1cccc(CNC(=O)[C@H]2CCCN2C(=O)[C@H]2CCCN2C(=O)c2ccc(Cl)cc2)c1 | x | -11 | x | x | x | x | x | x
COc1cc(OC)cc(C(=O)NNC(=O)CNC(=O)c2cccs2)c1 | 2 | -2 | 363 | 1 | 3 | 0 | x | x
CN(C)CCCn1cnc2c1c(=O)[nH]c(=O)n2Cc1ccccc1 | 3 | -3 | 214 | 4 | 99* | 0 | -1 | 92
COC(=O)[C@H](Cc1ccccc1)NC(=O)[C@H]1O[C@@H](n2cnc3c(=O)[nH]c(N)nc32)[C@H](O)[C@@H]1O | x | -7 | x | x | x | x | x | x
O=C(Nc1ccccn1)Nc1ccccc1[N+](=O)[O-] | -5 | -5 | 177 | -7 | 13 | 0 | 0 | 103
Cc1cc(-c2cccnc2)c(C#N)c(SCC#N)n1 | 3 | -7 | 425 | 9 | 84* | 0 | 1 | 98
O=C(CSc1cn(CCNC(=O)c2cccs2)c2ccccc12)NCC1CCCO1 (stereo not drawn) | -4 | -2 | 175 | -1 | 0 | 0 | x | x | GRK2 CP2=-1;FAM quench CP2=101
Cc1ccc(-c2nn(-c3ccccc3)cc2C2CC(c3ccccc3)=NN2C(=O)CCC(=O)O)cc1 (stereo not drawn) | -9 | -5 | 214 | 1 | 1 | 0 | x | x
Cc1ccc(-c2noc(CC(=O)c3ccc([N+](=O)[O-])cc3)n2)cc1 | x | -10 | x | x | x | 0 | x | x
O=C1COc2ccc(C(=O)COC(=O)/C=C/c3ccc(Br)o3)cc2N1 | -13 | -6 | 148 | -1 | 57* | 0 | 2 | 93
